From article PMC6896334 (Cell reports, 2019)
Values joined by “and” are separate entries in the source; they are usually repeats but may differ in a detail not shown here. Equal entries are not always repeated.

Tests used:
Id1 [1] = target: T1, Id1 (Mus musculus, UniProt P20067); assay: Circular dichroism; format: binding; settings: AGX51 0–50 μM; AGXA 0–110 μM in DMSO
T1 sequence (P20067 1-148 isoform P20067-2): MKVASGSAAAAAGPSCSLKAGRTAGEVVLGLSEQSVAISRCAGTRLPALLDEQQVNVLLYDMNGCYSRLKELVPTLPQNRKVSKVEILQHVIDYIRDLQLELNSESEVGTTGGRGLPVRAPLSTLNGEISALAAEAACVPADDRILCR

E47 = target: T2, E47 (Homo sapiens, UniProt P15923); assay: Circular dichroism; format: binding; settings: AGX51 0, 10, 20, 50 μM
T2 sequence (P15923 1-651 isoform P15923-2): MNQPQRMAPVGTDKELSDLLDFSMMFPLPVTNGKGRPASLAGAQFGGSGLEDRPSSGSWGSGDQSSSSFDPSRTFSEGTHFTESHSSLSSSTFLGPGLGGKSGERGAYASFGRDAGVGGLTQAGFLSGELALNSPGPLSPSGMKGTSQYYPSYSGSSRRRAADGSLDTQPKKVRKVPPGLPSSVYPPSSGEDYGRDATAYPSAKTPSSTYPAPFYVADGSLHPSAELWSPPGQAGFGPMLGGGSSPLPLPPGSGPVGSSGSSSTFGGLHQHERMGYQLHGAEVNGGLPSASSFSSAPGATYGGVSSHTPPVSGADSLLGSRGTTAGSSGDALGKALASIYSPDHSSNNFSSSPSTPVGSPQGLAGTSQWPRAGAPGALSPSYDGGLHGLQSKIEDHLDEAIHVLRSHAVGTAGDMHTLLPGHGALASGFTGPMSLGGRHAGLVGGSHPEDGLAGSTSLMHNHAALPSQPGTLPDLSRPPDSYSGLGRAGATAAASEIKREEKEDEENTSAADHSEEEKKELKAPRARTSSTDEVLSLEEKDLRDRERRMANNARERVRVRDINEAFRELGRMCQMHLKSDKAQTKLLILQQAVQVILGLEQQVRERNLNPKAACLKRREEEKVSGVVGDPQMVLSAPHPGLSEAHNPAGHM

Id3 = target: T3, Id3 (Mus musculus, UniProt P41133); assay: Circular dichroism; format: binding
T3 sequence (P41133 1-119): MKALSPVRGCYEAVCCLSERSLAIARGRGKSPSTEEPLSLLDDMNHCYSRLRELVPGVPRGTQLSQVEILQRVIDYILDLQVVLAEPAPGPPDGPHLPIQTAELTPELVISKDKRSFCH

[2] = target: T4, NanoLuc luciferase ID1 fusion protein (Homo sapiens, UniProt P41134); assay: NanoBRET target engagement assay in permeabilized 293T cells; format: binding; settings: 2 μM AGX51 tracer, 0–60 μM competitor, 50 μg/mL digitonin
T4 sequence (P41134 1-155): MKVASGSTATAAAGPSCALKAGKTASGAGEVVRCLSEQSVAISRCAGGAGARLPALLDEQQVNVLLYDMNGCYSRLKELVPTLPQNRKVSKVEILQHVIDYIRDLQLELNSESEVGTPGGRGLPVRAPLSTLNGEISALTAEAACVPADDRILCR
Summary of the method: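 293T cells transfected with an N-terminal NanoLuc–ID1 fusion construct and plated 24 h later. Cells received 2 µM fluorescent tracer plus 0–60 µM competitor, then were permeabilised with digitonin (50 µg/mL). NanoBRET Nano-Glo substrate was added and the BRET ratio read, following the kit protocol for intracellular target engagement.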

ID1 [3] = target: T5, ID1 (Homo sapiens, UniProt P41134); assay: Western blot for ID1 in HUVECs; format: cell-based; settings: 0–40 μM, 24 h
T5 sequence (P41134 1-155): T4 sequence (P41134 1-155)
Summary of the method: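 HUVECs treated with 0–40 µM test compound for 24 h. Whole-cell lysates were immunoblotted for the target protein. Infrared band intensities were blank-subtracted and normalised to tubulin.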

ID1 mRNA = assay: qRT-PCR for ID1 in HCT116 cells; format: cell-based, human; settings: HCT116, 40 μM, 24 hours
Summary of the method: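 ID1 transcript measured by qRT-PCR after treatment, using validated QuantiTect primer sets with GAPDH as reference. Fold change was calculated by the delta-delta CT method.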

E protein binding = assay: EMSA on whole cell lysates from HCT116 cells; format: cell-based, human; settings: HCT116, 40 μM, 24 h
HUVECs [4] = assay: HUVEC cell growth; format: cell-based, human; settings: 20 μM, 5 days
Summary of the method: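 HUVECs seeded at 38,000 cells per 24-well well, in triplicate for each time point, with 20 µM test compound or DMSO. Viable cells were counted by trypan blue exclusion on days 1, 3 and 5 after seeding.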

Cyclin D1 = assay: Western blot for Cyclin D1 in HCT116 cells; format: cell-based, human; settings: HCT116, 40 μM, 0-48 hours
HUVECs [5] = assay: HUVEC scratch assay; format: cell-based, human; settings: 0–40 μM, 24 h
Summary of the method: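 HUVECs grown on 0.1% fibronectin-coated wells to confluence over 24 h. They were then serum-starved for 4 h in endothelial basal medium and scratched with a pipette tip to create a cell-free zone before exposure to the test compound.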

[6] = Pharmacokinetics in serum after i.p. injection; format: in vivo, mouse; settings: for mean maximum serum concentration: mice
Summary of the method: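 Eight-week-old male BALB/c mice received a single i.p. dose of 30, 50 or 100 mg/kg in 70% DMSO, with another group given 100 mg/kg in 100% DMSO (n = 3 per group). Blood was drawn at 30 min, 1, 3, 6 and 24 h. […] was quantified by a validated LC-MS protocol.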

[7] = Concentration of AGX51 in the eyes after i.p. dosing; format: in vivo, mouse
Summary of the method: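 Test compound given i.p. at 30 mg/kg. Eyes were dissected at time points over 24 h, extracted, and compound content per eye measured by mass spectrometry.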

[8] = 14-day toxicity study, i.p. dosing; format: in vivo, mouse; settings: mice, 60 mg/kg i.p. bid, 14 days
Summary of the method: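 Mice given the test compound or vehicle (70% DMSO in water) i.p. at 60 mg/kg twice daily for 14 consecutive days. They were sacrificed 24 h after the last dose for gross and complete necropsy and clinical pathology. Clinical chemistry covered BUN, creatinine, ALP, ALT, AST, GGT, bilirubin, total protein, albumin, globulin, phosphorus, glucose, cholesterol, calcium, sodium, potassium and chloride.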

CCC(=O)N(CCC(c1ccc2c(c1)OCO2)c1ccccc1OC)Cc1ccccc1 (centres unmarked) [AGX51, N-(3-(benzo[d][1,3]dioxol-5-yl)-3-(2-methoxyphenyl)propyl)-N-benzylpropionamide]
effect on Id1 secondary structure (CD spectra) (Id1 [1]): significant alteration in the 2° structure of Id1 | interaction with E47 (CD) (E47): no evidence of an interaction | effect on Id3 secondary structure (CD) (Id3): small but reproducible effect | competition with the AGX51 tracer (BRET ratio) [2]: able to compete the AGX51 tracer | concentration at which a significant decrease in ID1 protein levels was observed (ID1 [3]): 10 µM | ID1 mRNA levels (ID1 mRNA): increase in ID1 mRNA levels | E protein binding in cell lysates (E protein binding): small increase in E protein binding | cell viability / growth (HUVECs [4]): reduced cell viability | Cyclin D1 levels (Cyclin D1): reduction in Cyclin D1 levels | HUVEC migration after scratch (HUVECs [5]): significantly impaired HUVEC migration | half-life ([6]; male, BALB/c, mouse, serum, ip): ~3 h | mean maximum serum concentration ([6]; i.p. 30 mg/kg in 70% DMSO, 30 mg/kg): 1.1 μg/mL and 2.7 μM | mean maximum serum concentration ([6]; i.p. 50 mg/kg in 70% DMSO, 50 mg/kg): 1.6 μg/mL and 4 μM | mean maximum serum concentration ([6]; i.p. 100 mg/kg in 70% DMSO, compared with lower doses): not increased further | half-life ([7]; male, BALB/c, mouse, eye, ip, 30 mg/kg): 3.7 h | maximum concentration in the eye ([7]; mice, i.p. 30 mg/kg, after 30 min): ~ 4 ng/eye | clinical chemistry parameters and hematology [8]: within normal limits | gross necropsy and histopathological evaluation of all major organs [8]: No abnormal findings | mortality or morbidity [8]: no mortality or morbidity was observed | weight loss [8]: no significant weight loss
